{"source": "paper PMC6310869", "about": "(CPT: Pharmacometrics & Systems Pharmacology, 2018)", "key": {"CYP2D6 [1]": {"molecular_target": "T1, CYP2D6 (Homo sapiens, UniProt P10635)", "T1 sequence (P10635 whole entry)": "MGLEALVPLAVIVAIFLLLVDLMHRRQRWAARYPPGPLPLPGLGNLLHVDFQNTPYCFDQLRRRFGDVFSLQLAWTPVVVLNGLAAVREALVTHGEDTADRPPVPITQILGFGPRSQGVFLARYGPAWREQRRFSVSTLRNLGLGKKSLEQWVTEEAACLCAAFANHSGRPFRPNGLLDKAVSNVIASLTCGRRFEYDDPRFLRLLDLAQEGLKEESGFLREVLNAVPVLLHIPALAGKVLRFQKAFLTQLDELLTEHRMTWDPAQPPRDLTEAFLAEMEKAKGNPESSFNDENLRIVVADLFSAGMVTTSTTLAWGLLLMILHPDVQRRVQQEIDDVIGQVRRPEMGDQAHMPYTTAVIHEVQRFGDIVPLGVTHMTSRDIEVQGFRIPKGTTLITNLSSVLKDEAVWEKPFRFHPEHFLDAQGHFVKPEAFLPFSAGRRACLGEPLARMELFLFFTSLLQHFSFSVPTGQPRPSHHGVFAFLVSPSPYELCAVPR", "details": "ref Simcyp; cited from earlier work"}, "CYP3A4/5 [2]": {"test_system": "CYP3A4/5", "test": "Direct inhibition", "type": "in vitro ADME", "details": "human, pooled human liver microsomes, probe midazolam (1'-hydroxylation)"}, "CYP3A4 mRNA": {"test_system": "CYP3A4 mRNA", "test": "Induction in primary cultures of cryopreserved human hepatocytes", "type": "cell-based", "details": "1 μM, once daily for 3 days, 3 donors", "how_it_was_run": "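Primary cultures of cryopreserved human hepatocytes, 3 white donors as independent evaluations. Dosed once daily for 3 days with test compound (1, 2.5, 10 μM), vehicle, 25 μM flumazenil (negative control) or 20 μM rifampicin (positive control). Cells lysed and total RNA harvested; CYP3A4 mRNA quantified by RT-PCR.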"}, "human hepatocytes": {"test_system": "human hepatocytes", "test": "Cell integrity of hepatocyte cultures", "type": "cell-based", "details": "for Lactate dehydrogenase release: 3 days", "how_it_was_run": "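Cryopreserved primary human hepatocytes from 3 white donors, dosed once daily for 3 days with test compound (1, 2.5, 10 μM), vehicle, 25 μM flumazenil (negative control) or 20 μM rifampicin (positive control). Cell integrity judged by lactate dehydrogenase release into the culture medium and by microscopic review of morphology and confluency.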"}, "CYP3A4/5 [3]": {"test_system": "CYP3A4/5", "type": "in vitro ADME", "details": "human, pooled human liver microsomes, probe midazolam (1'-hydroxylation)"}, "CYP2D6 [4]": {"molecular_target": "T1, CYP2D6", "test": "In vitro time-dependent inhibition of CYP2D6", "type": "in vitro ADME", "details": "in vitro data"}, "[5]": {"test": "logP by shaking octanol/water, HPLC quantification", "type": "physicochemical", "how_it_was_run": "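Shake-flask method: octanol-saturated water holding test compound (~26 mg/mL) was shaken with an equal volume of water-saturated octanol for 1 hour at 23°C. Compound quantified by HPLC in each separated phase.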"}, "[6]": {"test": "Clinical pharmacokinetics, phase I study in patients with solid tumors", "type": "in vivo", "details": "human, plasma, iv"}, "[7]": {"test": "Plasma protein binding in fresh human plasma by ultrafiltration", "type": "in vitro ADME", "how_it_was_run": "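Fresh human plasma spiked with test compound at 5, 10 and 75 μg/mL and incubated 0.5 hours at 37°C. Ultrafiltration followed by LC-MS/MS of both the ultrafiltrate and the originally spiked plasma.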"}, "[8]": {"details": "patients; cited from earlier work"}, "CYP2B6": {"molecular_target": "T2, CYP2B6 (Homo sapiens, UniProt P20813)", "T2 sequence (P20813 1-491)": "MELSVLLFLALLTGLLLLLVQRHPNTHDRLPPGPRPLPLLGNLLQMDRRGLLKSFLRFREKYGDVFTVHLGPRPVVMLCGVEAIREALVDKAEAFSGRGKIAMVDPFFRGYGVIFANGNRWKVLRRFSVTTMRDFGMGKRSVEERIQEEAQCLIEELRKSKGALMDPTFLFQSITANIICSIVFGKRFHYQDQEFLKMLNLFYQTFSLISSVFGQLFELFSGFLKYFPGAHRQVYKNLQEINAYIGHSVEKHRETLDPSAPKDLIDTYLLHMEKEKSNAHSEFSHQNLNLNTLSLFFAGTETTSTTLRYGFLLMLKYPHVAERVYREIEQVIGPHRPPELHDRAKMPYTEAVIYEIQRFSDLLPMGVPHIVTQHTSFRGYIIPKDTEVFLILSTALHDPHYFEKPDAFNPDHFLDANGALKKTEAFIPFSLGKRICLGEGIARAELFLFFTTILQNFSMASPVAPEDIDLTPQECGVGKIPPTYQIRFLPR", "type": "in vitro ADME", "details": "pooled human liver microsomes, probe efavirenz (8-hydroxylation)"}, "CYP2D6 [9]": {"molecular_target": "T1, CYP2D6", "test": "Direct inhibition", "type": "in vitro ADME"}, "CYP3A4": {"test_system": "CYP3A4", "details": "ref Simcyp; cited from earlier work"}, "CYP3A": {"test_system": "CYP3A", "details": "cited from earlier work"}}, "note": "“Also recorded” adds a separate entry of the source.", "data": [{"smiles": "COc1ccc2c(c1)[C@]13CCCC[C@@H]1[C@H](C2)N(C)CC3", "note": "[Dextromethorphan]", "values": [{"measurement": "fmCYP (fraction of substrate metabolized by CYP)", "setting": "CYP2D6 [1]", "value": 0.72}]}, {"smiles": "Cn1c(COP(=O)(NCCBr)NCCBr)cnc1[N+](=O)[O-]", "note": "[Evofosfamide, [1‐methyl‐2‐nitro‐1H‐imidazole‐5‐yl] methyl N, N’‐bis [2‐bromoethyl] diamidophosphate]", "values": [{"measurement": "Ki at 5 min", "setting": "CYP3A4/5 [2]", "value": 141, "unit": "µM"}, {"measurement": "Effect on CYP3A4 mRNA", "setting": "CYP3A4 mRNA", "value": "no increase; also recorded: No induction"}, {"measurement": "Microscopic evaluation of toxicity", "setting": "human hepatocytes; 1 μM, day 3, some signs of toxicity in third preparation", "value": "no signs of toxicity in two of the three donor cells"}, {"measurement": "Lactate dehydrogenase release", "setting": "human hepatocytes; 10 μM, versus control incubations", "value": "higher"}, {"measurement": "Lactate dehydrogenase release", "setting": "human hepatocytes; 1 and 2.5 μM", "value": "comparable to control incubations"}, {"measurement": "Microscopic evaluation of toxicity", "setting": "human hepatocytes; 2.5 and 10 μM", "value": "Toxicity was observed in all donor cells"}, {"measurement": "KI (inactivation)", "setting": "CYP3A4/5 [3]", "value": 370, "unit": "µM"}, {"measurement": "kinact", "setting": "CYP3A4/5 [3]", "value": 0.000417, "unit": "s⁻¹"}, {"measurement": "Time-dependent inhibition of CYP2D6", "setting": "CYP2D6 [4]", "value": "not time‐dependent"}, {"measurement": "logP at 1 hour", "setting": "[5]", "value": 0.92}, {"measurement": "Vd", "setting": "[6]", "value": 0.43, "unit": "L/kg"}, {"measurement": "clearance", "setting": "[6]", "value": 1060, "unit": "mL/min"}, {"measurement": "fraction unbound at 0.5 h", "setting": "[7]", "value": 0.455}, {"measurement": "Elimination half-life", "setting": "[8]", "value": 48.6, "unit": "min"}, {"measurement": "KI (inactivation)", "setting": "CYP2B6", "value": 3.2, "unit": "mM"}, {"measurement": "kinact", "setting": "CYP2B6", "value": 0.000533, "unit": "s⁻¹"}, {"measurement": "Ki", "setting": "CYP2D6 [9]", "value": 85.3, "unit": "µM"}]}, {"smiles": "Cc1ncc2n1-c1ccc(Cl)cc1C(c1ccccc1F)=NC2", "note": "[Midazolam]", "values": [{"measurement": "fmCYP (fraction of substrate metabolized by CYP)", "setting": "CYP3A4", "value": 0.96}, {"measurement": "Fraction escaping gut metabolism in the absence of inhibitor (fG)", "setting": "CYP3A", "value": 0.57}]}]}
